From ChEMBL document CHEMBL1157908, “Macrocyclic pyridyl polyoxazoles: selective RNA and DNA G-quadruplex ligands as antitumor agents” (J Med Chem, 2010)

Assays:
[1] = system: MIA PaCa-2; experiment: Cytotoxicity against human MIAPaCa2 cells; format: functional, cell-based
[2] = Cytotoxicity against human RPMI8402 cells by MTA assay; format: functional, cell-based; conditions: RPMI 8402
Method in brief: (§1)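 MTT microtiter assay. Cells were kept at 37 °C in 5% CO2 in RPMI with 10% heat-inactivated FBS, 2 mM L-glutamine and penicillin/streptomycin. Continuous exposure to a range of drug concentrations for four days, then MTT read-out. Drug-free control included. IC50 from at least two assays, each in six replicate wells.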

[3] = Cytotoxicity against wild type human KB3-1 cells by MTA assay; format: functional, cell-based; conditions: KB 3-1; method in brief: as §1
[4] = Cytotoxicity against human KBV1 cells expressing MDR1 by MTA assay; format: functional, cell-based; conditions: KB-V1; method in brief: as §1
[5] = Cytotoxicity against human KBH5.0 cells expressing efflux transporter BCRP by MTA assay; format: functional, cell-based; conditions: KBH5.0 cell; method in brief: as §1
[6] = system: Nucleic Acid; experiment: Thermal stabilization of Salmon testes duplex DNA assessed as change in transition temperature at 15 uM after 4 hrs by temperature-dependent spectrophotometry in presence of 150 mM K+ ions; format: nucleic-acid assay; conditions: Salmonidae
Method in brief: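 Salmon testes duplex DNA at 30 μM base pair with ligand at 15 μM. Buffer 10 mM potassium phosphate pH 7.5 with 132 mM KCl (150 mM K+). DNA preheated at 90 °C for 5 min and cooled slowly over 4 hr. Temperature-dependent absorbance recorded in 1 cm quartz cells.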

[7] = system: Nucleic Acid; experiment: Thermal stabilization of […] poly(rA).poly(rU) duplex RNA assessed as change in transition temperature at 15 uM after 4 hrs by temperature-dependent spectrophotometry in presence of 150 mM K+ ions; format: nucleic-acid assay
[8] = system: Nucleic Acid; experiment: Thermal stabilization of human G-quadruplex d[T2G3(T2AG3)3A] DNA assessed as change in transition temperature at 20 uM after 4 hrs by temperature-dependent spectrophotometry in presence of 150 mM K+ ions; format: nucleic-acid assay
Method in brief: (§2)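 UV melting in 1 cm quartz cells. Sample held 5 μM strand of hTel DNA 24mer or AurA RNA 22mer, with ligand at 20 μM. Buffer 10 mM potassium phosphate pH 7.5 plus 132 mM KCl (150 mM K+ total). Nucleic acids preheated at 90 °C for 5 min and slowly cooled over 4 hr before use. AurA transition followed at 295 nm.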

[9] = system: MDA-MB-435; experiment: Antitumor activity against human MDA-MB-435 cells xenografted in NCR nu/nu mouse at 20 mg/kg, ip administered 3 times a week for 4 weeks measured after 35 days post-implantation relative to control; format: functional; conditions: route intraperitoneal
Method in brief: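 Female NCR/NU NU mice bearing sc flank MDA-MB-435 xenografts (1.5×10^6 cells), groups matched by tumor volume. Eight mice dosed ip at 20 mg/kg, 3× weekly for four weeks from day 0. Tumor volume (l × w^2)/2 measured by caliper at least twice weekly. % T/C = average treated volume over citrate-control volume.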

[10] = system: Mus musculus; experiment: Toxicity in NCR nu/nu mouse xenografted with human MDA-MB-435 cells assessed as average body weight at 20 mg/kg, ip administered 3 times a week for 4 weeks measured on day 31 (RVb = 23.9 +/- 1 g); format: organism-based; parameters: dose 20 mg/kg, route intraperitoneal; conditions: in vivo, 672 h
[11] = system: Nucleic Acid; experiment: Thermal stabilization of r[AG4CG2CUG2UCG2AGUG2C] sequence of quadruplex RNA assessed as change in transition temperature at 20 uM after 4 hrs by temperature-dependent spectrophotometry in presence of 150 mM K+ ions; format: nucleic-acid assay; method in brief: as §2
[12] = system: MDA-MB-435; experiment: Antitumor activity against human MDA-MB-435 cells xenografted in NCR nu/nu mouse assessed as tumor volume at an escalating dose of 25 to 42 mg/kg, ip administered on day 10 post-implantation followed by subsequent dose regimen of 3 times a week on alternative days for 3 weeks measured after 35 days (RVb = > 1350 mm'3); format: functional; conditions: dose mg/kg 25-42; route intraperitoneal
Method in brief: (§3)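 Female NCR/NU NU mice, about 9 weeks old. Inoculated sc on the right flank with 1.5×10^6 MDA-MB-435 cells in 0.1 mL RPMI 1640. Groups of seven matched by tumor volume. Given ip 3× weekly on alternate days in escalating weekly doses. Control received 150 μl 10 mM citrate. Tumor volume (l × w^2)/2 measured by microcaliper at least twice weekly. % T/C = treated/control mean volume.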

[13] = system: MDA-MB-435; experiment: Antitumor activity against human MDA-MB-435 cells xenografted in NCR nu/nu mouse at an escalating dose of 25 to 42 mg/kg, ip administered on day 10 post-implantation followed by subsequent dose regimen of 3 times a week on alternative days for 3 weeks measured after 35 days relative to control; format: functional; conditions: dose mg/kg 25-42; route intraperitoneal; method in brief: as §3
[14] = system: Mus musculus; experiment: (§4) Toxicity in NCR nu/nu mouse xenografted with human MDA-MB-435 cells assessed as average body weight at an escalating dose of 25 to 42 mg/kg, ip administered on day 10 post-implantation followed by subsequent dose regimen of 3 times a week on alternative days for 3 weeks measured on day 17 (RVb = 22 +/- 1.8 g); format: organism-based; parameters: dose 25-42 mg/kg, route intraperitoneal; conditions: in vivo, 504 h
Method in brief: (§5)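 Female NCR/NU NU mice with sc MDA-MB-435 flank xenografts. Seven mice dosed ip 3× weekly on alternate days, escalating weekly from 25 through 32 to 42 mg/kg. Controls received 150 μl 10 mM citrate. Individual body weights taken at least twice weekly. Average ± standard deviation given for days 17, 24, 31 and 35.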

[15] = system: Mus musculus; experiment: as §4, with “24” for “17”, “22.5” for “22”, “1.5” for “1.8”; format: organism-based; parameters: dose 25-42 mg/kg, route intraperitoneal; conditions: in vivo, 504 h; method in brief: as §5
[16] = system: Mus musculus; experiment: as §4, with “31” for “17”, “23.9” for “22”, “1” for “1.8”; format: organism-based; parameters: dose 25-42 mg/kg, route intraperitoneal; conditions: in vivo, 504 h; method in brief: as §5
[17] = system: Mus musculus; experiment: as §4, with “35” for “17”, “24.6” for “22”, “1.3” for “1.8”; format: organism-based; parameters: dose 25-42 mg/kg, route intraperitoneal; conditions: in vivo, 504 h; method in brief: as §5

CC(C)[C@@H]1NC(=O)c2coc(n2)-c2coc(n2)-c2coc(n2)[C@H](C(C)C)NC(=O)c2coc(n2)-c2coc(n2)-c2coc1n2 [HEXAOXAZOLE DIVALINE]
IC50 [1]: 500 nM | IC50 [2]: 600 nM | IC50 [3]: 400 nM | IC50 [4]: 8500 nM | IC50 [5]: 500 nM

O=C1NCc2cc(Br)cc(c2)CNC(=O)c2coc(n2)-c2coc(n2)-c2cc(OCCCN3C(=O)c4ccccc4C3=O)cc(n2)-c2nc(co2)-c2nc1co2
IC50 [2]: 1000 nM | IC50 [3]: 1000 nM | IC50 [4]: > 10000 nM | IC50 [5]: > 10000 nM

O=C(NCCc1cc2cc(c1)CNC(=O)c1coc(n1)-c1coc(n1)-c1cc(OCCCN3C(=O)c4ccccc4C3=O)cc(n1)-c1nc(co1)-c1nc(co1)C(=O)NC2)OCc1ccccc1
IC50 [2]: > 10000 nM | IC50 [3]: > 10000 nM | IC50 [4]: > 10000 nM | IC50 [5]: > 10000 nM

O=C1NCc2cccc(n2)CNC(=O)c2coc(n2)-c2coc(n2)-c2cccc(n2)-c2nc(co2)-c2nc1co2
IC50 [2]: > 5000 nM | IC50 [3]: > 5000 nM | IC50 [4]: > 5000 nM | IC50 [5]: > 5000 nM

O=C1NCc2cccc(c2)CNC(=O)c2coc(n2)-c2csc(n2)-c2cccc(n2)-c2nc(cs2)-c2nc1co2
IC50 [2]: > 10000 nM | IC50 [3]: > 10000 nM | IC50 [4]: > 10000 nM | IC50 [5]: > 10000 nM | deltaT [6]: 0 °C | deltaT [7]: 0 °C | deltaT [8]: 0 °C

O=C(NCCc1cc2cc(c1)CNC(=O)c1coc(n1)-c1coc(n1)-c1cc(Br)cc(n1)-c1nc(co1)-c1nc(co1)C(=O)NC2)OCc1ccccc1
IC50 [2]: 1000 nM | IC50 [3]: 600 nM | IC50 [4]: > 10000 nM | IC50 [5]: > 10000 nM

NCCCOc1cc2nc(c1)-c1nc(co1)-c1nc(co1)C(=O)NCc1cccc(c1)CNC(=O)c1coc(n1)-c1coc-2n1
IC50 [2]: 5000 nM | IC50 [3]: 3000 nM | IC50 [4]: > 10000 nM | IC50 [5]: > 10000 nM

O=C1NCc2cc(CCNC(=O)C(F)(F)F)cc(c2)CNC(=O)c2coc(n2)-c2coc(n2)-c2cccc(n2)-c2nc(co2)-c2nc1co2
IC50 [2]: 170 nM | IC50 [3]: 70 nM | IC50 [4]: > 10000 nM | IC50 [5]: > 10000 nM

O=C(NCCc1cc2cc(c1)CNC(=O)c1coc(n1)-c1coc(n1)-c1cccc(n1)-c1nc(co1)-c1nc(co1)C(=O)NC2)OCc1ccccc1
IC50 [2]: 120 nM | IC50 [3]: 120 nM | IC50 [4]: > 10000 nM | IC50 [5]: > 10000 nM

O=C1NCc2cc(Br)cc(c2)CNC(=O)c2coc(n2)-c2coc(n2)-c2cccc(n2)-c2nc(co2)-c2nc1co2
IC50 [2]: 300 nM | IC50 [3]: 60 nM | IC50 [4]: > 10000 nM | IC50 [5]: 1000 nM

O=C1NCc2cccc(c2)CNC(=O)c2coc(n2)-c2coc(n2)-c2cccc(n2)-c2nc(co2)-c2nc1co2
IC50 [2]: 1050 nM | IC50 [3]: 1200 nM | IC50 [4]: 4500 nM | IC50 [5]: 1500 nM | deltaT [6]: 0 °C | deltaT [7]: 0 °C | deltaT [8]: 7.5 °C

O=C1NCc2cccc(c2)CNC(=O)c2coc(n2)-c2coc(n2)-c2cc(OCCCN3C(=O)c4ccccc4C3=O)cc(n2)-c2nc(co2)-c2nc1co2
IC50 [2]: 4500 nM | IC50 [3]: 400 nM | IC50 [4]: > 10000 nM | IC50 [5]: > 10000 nM

CCc1c2c(nc3ccc(OC(=O)N4CCC(N5CCCCC5)CC4)cc13)-c1cc3c(c(=O)n1C2)COC(=O)[C@]3(O)CC [IRINOTECAN]
T/C [9]: 6.1% | Activity [10]: 18.4 g

O=C1NCc2cccc(c2)CNC(=O)c2coc(n2)-c2csc(n2)-c2cccc(n2)-c2nc(co2)-c2nc1co2
IC50 [2]: 1000 nM | IC50 [3]: 260 nM | IC50 [4]: > 10000 nM | IC50 [5]: > 10000 nM

O=C1NCCNCCNC(=O)c2coc(n2)-c2coc(n2)-c2cccc(n2)-c2nc(co2)-c2nc1co2
IC50 [2]: > 10000 nM | IC50 [3]: 4000 nM | IC50 [4]: > 10000 nM | IC50 [5]: > 10000 nM

CN(C)CCc1cc2cc(c1)CNC(=O)c1coc(n1)-c1coc(n1)-c1cccc(n1)-c1nc(co1)-c1nc(co1)C(=O)NC2
IC50 [2]: 180 nM | IC50 [3]: 40 nM | IC50 [4]: > 10000 nM | IC50 [5]: 550 nM | deltaT [6]: 0 °C | deltaT [7]: 0.5 °C | deltaT [8]: 20.5 °C | deltaT [11]: 37 °C | Activity [12]: <400 mm3 | T/C [13]: 27.7% | Activity [14]: 19.7 g | Activity [15]: 20.2 g | Activity [16]: 20.9 g | Activity [17]: 21.2 g

O=C1NCc2cccc(c2)CNC(=O)c2coc(n2)-c2coc(n2)-c2cc(Br)cc(n2)-c2nc(co2)-c2nc1co2
IC50 [2]: 300 nM | IC50 [3]: 150 nM | IC50 [4]: 2000 nM | IC50 [5]: 1000 nM

NCCc1cc2cc(c1)CNC(=O)c1coc(n1)-c1coc(n1)-c1cccc(n1)-c1nc(co1)-c1nc(co1)C(=O)NC2
IC50 [2]: 90 nM | IC50 [3]: 30 nM | IC50 [4]: > 10000 nM | IC50 [5]: 140 nM | deltaT [6]: 0 °C | deltaT [7]: 0.5 °C | deltaT [8]: 21 °C

O=C1NCc2cc(Br)cc(c2)CNC(=O)c2coc(n2)-c2coc(n2)-c2cc(Br)cc(n2)-c2nc(co2)-c2nc1co2
IC50 [2]: > 10000 nM | IC50 [3]: > 10000 nM | IC50 [4]: > 10000 nM | IC50 [5]: > 10000 nM
